Experimental data as given in ChEMBL document CHEMBL1137397, “Identification of selective, nonpeptidic nitrile inhibitors of cathepsin s using the substrate activity screening method” (J Med Chem, 2006).

Experiments:
Details in all cases: Homo sapiens
[1] = substrate: CCCC[C@@H](C(=O)Nc1ccc2c(C)c(CC(=O)O)c(=O)oc2c1)n1cc([C@@](C)(NC(=O)c2ccccc2)C(C)C)nn1; experiment: (§1) Binding affinity to cathepsin S
In short: (§2)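 Cathepsin S at 0.6 nM in pH 6.1 100 mM sodium phosphate with 100 mM NaCl, 1 mM DTT, 1 mM EDTA and 0.001% Tween-20. Enzyme preincubated 5 min at 37 °C with five inhibitor concentrations (10-90% inhibition), in duplicate. Cbz-Leu-Arg-AMC added at 5 and 2.5 µM, then AMC read (ex 355/em 450 nm) over 5 min. Ki by Dixon method.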

[2] = substrate: CCCC[C@@H](C(=O)Nc1ccc2c(C)c(CC(=O)O)c(=O)oc2c1)n1cc([C@@](C)(NC(=O)c2ccsc2)C(C)C)nn1; experiment: as §1; in short: as §2
[3] = substrate: CCCC[C@@H](C(=O)Nc1ccc2c(C)c(CC(=O)O)c(=O)oc2c1)n1cc([C@@](C)(NC(=O)c2ccccc2)C2CCCCC2)nn1; experiment: as §1; in short: as §2
[4] = substrate: CCCC[C@@H](C(=O)Nc1ccc2c(C)c(CC(=O)O)c(=O)oc2c1)n1cc([C@@](C)(NC(=O)c2ccsc2)C2CCCCC2)nn1; experiment: as §1; in short: as §2
[5] = substrate: CCCC[C@@H](C(=O)Nc1ccc2c(C)c(CC(=O)O)c(=O)oc2c1)n1cc([C@@](C)(NC(=O)c2ccsc2)C2CCC(C)CC2)nn1; experiment: as §1; in short: as §2

B1: Cathepsin S (Homo sapiens), P25774 (protein)
chain: MKRLVCVLLVCSSAVAQLHKDPTLDHHWHLWKKTYGKQYKEKNEEAVRRLIWEKNLKFVMLHNLEHSMGMHSYDLGMNHLGDMTSEEVMSLMSSLRVPSQWQRNITYKSNPNRILPDSVDWREKGCVTEVKYQGSCGACWAFSAVGALEAQLKLKTGKLVSLSAQNLVDCSTEKYGNKGCNGGFMTTAFQYIIDNKGIDSDASYPYKAMDQKCQYDSKYRAATCSKYTELPYGREDVLKEAVANKGPVSVGVDARHPSFFLYRSGVYYEPSCTQNVNHGVLVVGYGDLNGKEYWLVKNSWGHNFGEEGYIRMARNKGNHCGIASFPSYPEI
Km [1]: 410 µM | Km [2]: 300 µM | Km [3]: 57 µM | Km [4]: 13 µM | Km [5]: 17 µM
